Experimental data as given in article PMC6424611 (Journal of molecular biology, 2019).
Where no end group is shown, it is not given here. [ ]: non-standard residue; d: D form. The star is where a group is joined. Biotin = O=C1N[C@H]2[C@H](CS[C@H]2CCCCC(=O)*)N1; TTDS = NCCCOCCOCCOCCCNC(=O)CCC(=O)*; pS = N[C@@H](COP(=O)(O)O)C(=O)O

Key:
[1] = system: MAGI3-2 PDZ; test: holdup assay; assay type: binding, human; conditions: fraction of PDZ depleted; ~4 μM PDZ; biotinylated RSK1_725–735; triplicates
Outline: (§1)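 Automated holdup in triplicate measured biotinylated (N-terminal TTDS linker) RSK1 725–735 peptides, unphosphorylated or phosphorylated, against E. coli-expressed PDZome v2 domains. Soluble lysate was adjusted to ~4 μM, giving 255 domains for the unphosphorylated and 252 for the phosphorylated peptide. Binding intensity (BI) is the fraction of PDZ depleted from the fluid phase. BI 0.2 was the high-confidence threshold.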

[2] = target: MAGI1-2 PDZ (Homo sapiens, UniProt Q96QZ7); test: holdup assay; assay type: binding
Outline: (§2)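 Automated holdup against N-terminally biotinylated (TTDS linker) RSK1 725–735 peptides, unphosphorylated and phosphorylated, in triplicate. PDZome v2 clones were codon-optimized and expressed in E. coli, with soluble lysate adjusted to ~4 μM. BI is the PDZ fraction depleted from the fluid phase.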

[3] = target: HTRA1 PDZ (Homo sapiens, UniProt Q92743); test: holdup assay; assay type: binding; conditions: ~4 μM PDZ
Outline: as §2

[4] = system: LNX1 −3 PDZ; test: holdup assay; assay type: binding, human; conditions: ~4 μM PDZ
Outline: as §2

[5] = system: SHANK3 PDZ; test: holdup assay; assay type: binding, human; conditions: ~4 μM PDZ
Outline: as §2

[6] = target: T1, SNTG2 PDZ (Homo sapiens, UniProt Q9NY99); test: holdup assay; assay type: binding; conditions: fraction of PDZ depleted; ~4 μM PDZ; biotinylated RSK1_725–735; triplicates
T1 sequence (Q9NY99 73-156 limits assumed): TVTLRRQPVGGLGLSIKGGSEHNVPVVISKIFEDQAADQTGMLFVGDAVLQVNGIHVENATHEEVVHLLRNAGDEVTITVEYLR
Outline: as §2

[7] = system: ARHGEF11 PDZ; test: holdup assay; assay type: binding, human; conditions: ~4 μM PDZ
Outline: as §2

[8] = system: GRASP PDZ; test: holdup assay; assay type: binding, human; conditions: ~4 μM PDZ
Outline: as §2

[9] = system: PTPN3 PDZ; test: holdup assay; assay type: binding, human; conditions: ~4 μM PDZ
Outline: as §2

[10] = system: DFNB31-3 PDZ; test: holdup assay; assay type: binding, human; conditions: ~4 μM PDZ
Outline: as §2

[11] = target: T2, MAST1 PDZ (Homo sapiens, UniProt Q9Y2H9); test: holdup assay; assay type: binding; conditions: ~4 μM PDZ
T2 sequence (Q9Y2H9 967-1055 limits assumed): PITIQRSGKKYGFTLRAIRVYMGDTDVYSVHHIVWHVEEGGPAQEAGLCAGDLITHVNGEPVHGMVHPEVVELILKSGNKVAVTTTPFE
Outline: as §2

[12] = target: MAGI2-2 PDZ (Homo sapiens, UniProt Q86UL8); test: holdup assay; assay type: binding; conditions: ~4 μM PDZ
Outline: as §2

[13] = target: GOPC PDZ (Homo sapiens, UniProt Q9HD26); test: holdup assay; assay type: binding; conditions: fraction of PDZ depleted; ~4 μM PDZ; biotinylated RSK1_725–735; triplicates
[14] = target: T3, SNTB1 PDZ (Homo sapiens, UniProt Q13884); test: holdup assay; assay type: binding; conditions: ~4 μM PDZ
T3 sequence (Q13884 112-195 limits assumed): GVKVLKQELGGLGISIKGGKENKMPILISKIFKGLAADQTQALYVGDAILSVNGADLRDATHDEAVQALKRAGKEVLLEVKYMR
Outline: as §2

[15] = system: PPP1R9A PDZ; test: holdup assay; assay type: binding, human; conditions: ~4 μM PDZ
Outline: as §2

[16] = target: T4, ARHGEF12 PDZ (Homo sapiens, UniProt Q9NZN5); test: holdup assay; assay type: binding; conditions: ~4 μM PDZ
T4 sequence (Q9NZN5 72-151 limits assumed): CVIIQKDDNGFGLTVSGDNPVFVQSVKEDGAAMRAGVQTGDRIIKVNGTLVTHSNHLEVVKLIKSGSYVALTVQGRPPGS
Outline: as §2

[17] = system: human PDZ domains (PDZome); test: holdup assay, PDZome-binding profile
Outline: as §1

[18] = system: GORASP2 PDZ; test: holdup assay; assay type: binding, human; conditions: ~4 μM PDZ
Outline: as §2

[19] = target: T5, NHERF3-1 PDZ (Homo sapiens, UniProt Q5T2W1); test: holdup assay; assay type: binding; conditions: ~4 μM PDZ
T5 sequence (Q5T2W1 9-90 limits assumed): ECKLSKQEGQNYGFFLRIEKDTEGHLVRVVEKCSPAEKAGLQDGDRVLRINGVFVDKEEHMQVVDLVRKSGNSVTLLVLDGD
Outline: as §2

[20] = target: SNX27 PDZ (Homo sapiens, UniProt Q96L92); test: holdup assay; assay type: binding; conditions: fraction of PDZ depleted; ~4 μM PDZ; biotinylated RSK1_725–735; triplicates
[21] = system: GRID2IP-1 PDZ; test: holdup assay; assay type: binding, human; conditions: ~4 μM PDZ
Outline: as §2

[22] = system: NHERF2-2 PDZ; test: holdup assay; assay type: binding, human; conditions: ~4 μM PDZ
Outline: as §2

[23] = target: GRID2IP-2 PDZ (Homo sapiens, UniProt A4D2P6); test: holdup assay; assay type: binding; conditions: fraction of PDZ depleted; ~4 μM PDZ; biotinylated RSK1_725–735; triplicates
Outline: as §1

[24] = target: T6, SYNJ2BP PDZ (Homo sapiens, UniProt P57105); test: holdup assay; assay type: binding; conditions: fraction of PDZ depleted; ~4 μM PDZ; biotinylated RSK1_725–735; triplicates
T6 sequence (P57105 13-100 limits assumed): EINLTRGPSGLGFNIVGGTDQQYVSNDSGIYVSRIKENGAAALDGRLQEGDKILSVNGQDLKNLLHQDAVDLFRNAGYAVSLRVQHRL
Outline: as §2

[25] = system: DLG4-2 PDZ; test: holdup assay; assay type: binding, human; conditions: fraction of PDZ depleted; ~4 μM PDZ; biotinylated RSK1_725–735; triplicates
[26] = target: T7, PDZRN4-1 PDZ (Homo sapiens, UniProt Q6ZMN7); test: holdup assay; assay type: binding; conditions: fraction of PDZ depleted; ~4 μM PDZ; biotinylated RSK1_725–735; triplicates
T7 sequence (Q6ZMN7 224-314 limits assumed): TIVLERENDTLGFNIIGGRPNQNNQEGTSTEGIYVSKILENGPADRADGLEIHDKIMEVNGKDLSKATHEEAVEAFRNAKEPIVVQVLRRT
Outline: as §1

[27] = system: LIMK2 PDZ; test: holdup assay; assay type: binding, human; conditions: ~4 μM PDZ
Outline: as §2

[28] = fraction of PDZ depleted, biotinylated RSK1_725–735, triplicates
[29] = read-out: KD, estimated, from BI, estimated 17 μM peptide
[30] = BI threshold 0.2, compared to the unphosphorylated peptide

Chain of MAGI1-2 PDZ (Q96QZ7 472-554 limits assumed): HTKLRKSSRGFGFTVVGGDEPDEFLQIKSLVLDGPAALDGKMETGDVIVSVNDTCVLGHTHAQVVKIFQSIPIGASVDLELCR
Chain of MAGI2-2 PDZ (Q86UL8 426-510 limits assumed): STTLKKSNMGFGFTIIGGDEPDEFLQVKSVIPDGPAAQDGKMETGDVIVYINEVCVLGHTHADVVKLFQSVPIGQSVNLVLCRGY
Chain of HTRA1 PDZ (Q92743 365-467 limits assumed): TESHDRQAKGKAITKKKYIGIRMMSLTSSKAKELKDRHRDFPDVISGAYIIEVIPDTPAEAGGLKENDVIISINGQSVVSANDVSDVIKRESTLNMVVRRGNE
Chain of GRID2IP-2 PDZ (A4D2P6 279-356 limits assumed): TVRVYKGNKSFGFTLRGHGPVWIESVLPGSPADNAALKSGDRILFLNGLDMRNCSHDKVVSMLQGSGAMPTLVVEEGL

binding intensity (BI) [1]: 0.28 ± 0.06
binding intensity (BI) ([2]; fraction of PDZ depleted, ~4 μM PDZ, biotinylated RSK1_725–735, triplicates): 0.15 ± 0.02
down regulation of interaction by phosphorylation ([2]; holdup, phosphorylated vs unphosphorylated): a factor of five
Kd ([2]; read-out: KD, estimated, from BI, estimated 17 μM peptide, ~4 μM PDZ): 92.9 µM
binding intensity (BI) [3, 28]: 0.36 ± 0.01
Kd [3, 29]: 27.7 µM
binding intensity (BI) [4, 28]: 0.24 ± 0.07
Kd [4, 29]: 50.8 µM
binding intensity (BI) [5, 28]: 0.07 ± 0.01
Kd [5, 29]: > 100 µM
binding intensity (BI) [6]: 0.52 ± 0.05
binding intensity (BI) [7, 28]: 0.01 ± 0.02
Kd [7, 29]: > 100 µM
binding intensity (BI) [8, 28]: 0.04 ± 0.01
Kd [8, 29]: > 100 µM
binding intensity (BI) [9, 28]: 0.21 ± 0.02
Kd [9, 29]: 60.8 µM
binding intensity (BI) [10, 28]: −0.01 ± 0.02
Kd [10, 29]: > 100 µM
binding intensity (BI) [11, 28]: 0.08 ± 0.03
Kd [11, 29]: > 100 µM
binding intensity (BI) [12, 28]: 0.23 ± 0.03
Kd [12, 29]: 53.8 µM
binding intensity (BI) [13]: 0.25 ± 0.10
binding intensity (BI) [14, 28]: 0.45 ± 0.08
Kd [14, 29]: 18.6 µM
binding intensity (BI) [15, 28]: 0.33 ± 0.02
Kd [15, 29]: 31.8 µM
binding intensity (BI) [16, 28]: 0.05 ± 0.05
Kd [16, 29]: > 100 µM
number of detectable binders lost [17, 30]: 12
number of new binders gained [17, 30]: 10
average BI ([17]; PDZome profile): 0.33
maximal BI ([17]; PDZome profile): 0.54
binding intensity (BI) [18, 28]: 0.19 ± 0.01
Kd [18, 29]: 69.2 µM
binding intensity (BI) [19, 28]: 0.03 ± 0.01
Kd [19, 29]: > 100 µM
binding intensity (BI) [20]: 0.47 ± 0.02
binding intensity (BI) [21, 28]: 0.24 ± 0.01
Kd [21, 29]: 50.8 µM
binding intensity (BI) [22, 28]: 0.07 ± 0.05
Kd [22, 29]: > 100 µM
binding intensity (BI) [23]: 0.00 ± 0.01
binding intensity (BI) [24]: 0.54 ± 0.03
binding intensity (BI) [25]: 0.25 ± 0.02
binding intensity (BI) [26]: 0.54 ± 0.03
binding intensity (BI) [27, 28]: 0.22 ± 0.07
Kd [27, 29]: 57.2 µM
Substance: phosphorylated RSK1 peptide: RSK1 C-terminal PBM peptide phosphorylated at position −3; same constructs as the unphosphorylated ({Biotin-TTDS}-RRVRKLP[pS]TTL)
